In ChEMBL document CHEMBL1144150, “A new biflavonoid from Calophyllum panciflorum with antitumor-promoting activity” (J Nat Prod, 1999):

Columns and labels:
Type in all cases: cell-based
Raji [1] = assay: Antitumor-promoting activity assessed as TPA-induced EBV-early antigen activation in human Raji cells at 16 nmol after 48 hrs relative to TPA; conditions: human gammaherpesvirus 4
Raji [2] = assay: Antitumor-promoting activity assessed as TPA-induced EBV-early antigen activation in human Raji cells at 3.2 nmol after 48 hrs relative to TPA; conditions: human gammaherpesvirus 4
Raji [3] = assay: Antitumor-promoting activity assessed as TPA-induced EBV-early antigen activation in human Raji cells at 0.32 nmol after 48 hrs relative to TPA; conditions: human gammaherpesvirus 4
[4] = Cytotoxicity against human Raji cells assessed as cell viability at 32 nmol by trypan blue staining; conditions: read-out: Activity
[5] = Cytotoxicity against human Raji cells assessed as cell viability at 16 nmol by trypan blue staining; conditions: read-out: Activity
[6] = Cytotoxicity against human Raji cells assessed as cell viability at 3.2 nmol by trypan blue staining; conditions: read-out: Activity
[7] = Cytotoxicity against human Raji cells assessed as cell viability at 0.32 nmol by trypan blue staining; conditions: read-out: Activity
Raji [8] = assay: Antitumor-promoting activity assessed as TPA-induced EBV-early antigen activation in human Raji cells at 32 nmol after 48 hrs relative to TPA; conditions: human gammaherpesvirus 4
Outline: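 Raji cells (EBV genome-carrying lymphoblastoid, nonproducer) in RPMI 1640 with 10% FBS, 1×10⁶/mL, given 4 mM n-butyric acid plus 32 pmol TPA (20 ng/mL) and test compound; 37 °C, CO₂, 48 h. EA-positive cells scored by indirect immunofluorescence using NPC patient sera, ≥500 cells counted, three repeats. Expressed as % of butyric acid+TPA control (100%), mean ± S.D.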

Row | Structure (SMILES) | Activity (Raji [1]) | Activity (Raji [2]) | Activity (Raji [3]) | viability at 32 nmol [4] | viability at 16 nmol [5] | viability at 3.2 nmol [6] | viability at 0.32 nmol [7] | Activity (Raji [8])
1 | O=C1c2c(O)cc(O)cc2O[C@@H](c2ccc(O)cc2)[C@@H]1c1c(O)cc(O)c2c(=O)c(O)c(-c3ccc(O)cc3)oc12 [GARCINIANIN] | 31.4% | 69.2% | 89.4% | 70% | > 80% | > 80% | > 80% | 
2 | O=C1c2c(O)cc(O)cc2O[C@H](c2ccc(O)cc2)[C@H]1c1c(O)cc(O)c2c1O[C@H](c1ccc(O)c(O)c1)[C@@H](O)C2=O | 63.9% | 90.3% | 100% | 70% | > 80% | > 80% | > 80% | 28.7%
3 | O=C1c2c(O)cc(O)cc2O[C@H](c2ccc(O)cc2)[C@H]1c1c(O)cc(O)c2c(=O)cc(-c3ccc(O)c(O)c3)oc12 [MORELLOFLAVONE] | 40.1% | 72.6% | 91.2% | 70% | > 80% | > 80% | > 80% | 
4 | O=C1c2c(O)cc(O)cc2O[C@H](c2ccc(O)cc2)[C@H]1c1c(O)cc(O)c2c1O[C@H](c1ccc(O)cc1)[C@@H](O)C2=O | 61% | 88.2% | 95.7% | 70% | > 80% | > 80% | > 80% | 25.3%
5 | O=C1c2c(O)cc(O)cc2O[C@@H](c2ccc(O)cc2)[C@@H]1c1c(O)cc(O)c2c(=O)c(O)c(-c3ccc(O)c(O)c3)oc12 [PANCIBIFLAVONOL] | 50.2% | 75% | 94.4% | 70% | > 80% | > 80% | > 80% | 22.1%
6 | O=C1C[C@@H](c2ccc(O)cc2)Oc2c1c(O)cc(O)c2[C@H]1C(=O)c2c(O)cc(O)cc2O[C@@H]1c1ccc(O)cc1 | 48.2% | 82.9% | 100% | 70% | > 80% | > 80% | > 80% | 19.4%
7 | O=C1C[C@@H](c2ccc(O)c(O)c2)Oc2c1c(O)cc(O)c2[C@H]1C(=O)c2c(O)cc(O)cc2O[C@@H]1c1ccc(O)cc1 | 42.5% | 71.3% | 90.6% | 70% | > 80% | > 80% | > 80% | 
